Measurements as given in ChEMBL document CHEMBL1128434, “Gonadotropin-releasing hormone antagonists: novel members of the azaline B family” (1995).

Legend:
Rattus norvegicus [1] = organism: Rattus norvegicus; assay: Effect in the anti ovulatory assay (AOA) in rats expressed as no. of rats ovulating/No of rats treated at 1.0 mg; 1/8; format: functional
[2] = biological target: T1, Gonadotropin-releasing hormone receptor (Rattus norvegicus) (UniProt P30969); assay: In vitro potency to inhibit GnRH-mediated LH secretion by cultured pituitary cells relative to [Ac-delta-Pro1,DFpa2,DTrp36]GnRH.; format: functional, cell-based; conditions: Pituitary gland cell
T1 sequence (whole entry): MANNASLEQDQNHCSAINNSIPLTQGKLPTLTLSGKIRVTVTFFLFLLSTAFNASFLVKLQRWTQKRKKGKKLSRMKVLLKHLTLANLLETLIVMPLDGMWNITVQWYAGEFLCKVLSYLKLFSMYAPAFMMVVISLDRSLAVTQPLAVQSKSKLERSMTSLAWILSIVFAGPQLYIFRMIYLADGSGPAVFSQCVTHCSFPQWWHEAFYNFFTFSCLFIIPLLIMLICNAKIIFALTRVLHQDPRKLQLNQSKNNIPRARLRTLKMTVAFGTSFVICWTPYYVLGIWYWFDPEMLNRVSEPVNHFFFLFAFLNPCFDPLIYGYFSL
Method in brief: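 Dispersed rat pituitary cells in culture; antagonist inhibition of GnRH-stimulated LH secretion. Potency expressed relative to standard antagonist [Ac-Δ3Pro1,D4FPhe2,DTrp3,6]GnRH taken as 1.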

Rattus norvegicus [3] = organism: Rattus norvegicus; assay: Effect in the anti ovulatory assay (AOA) in rats expressed as no. of rats ovulating/No of rats treated at 0.5 mg; 10/14; format: functional
[4] = biological target: T1, Gonadotropin-releasing hormone receptor (Rattus norvegicus); assay: Duration of action measured using castrated male rat assay to inhibit luteinizing hormone release.; fully active at 72 hr; format: functional
Rattus norvegicus [5] = organism: Rattus norvegicus; assay: Effect in the anti ovulatory assay (AOA) in rats expressed as no. of rats ovulating/No of rats treated at 2.5 mg; 0/6
Rattus norvegicus [6] = organism: Rattus norvegicus; assay: Effect in the anti ovulatory assay (AOA) in rats expressed as no. of rats ovulating/No of rats treated at 2.5 mg; 0/6; format: functional
Rattus norvegicus [7] = organism: Rattus norvegicus; assay: Effect in the anti ovulatory assay (AOA) in rats expressed as no. of rats ovulating/No of rats treated at 1.0 mg; 7/8; format: functional
Rattus norvegicus [8] = organism: Rattus norvegicus; assay: Effect in the anti ovulatory assay (AOA) in rats expressed as no. of rats ovulating/No of rats treated at 1.0 mg; 0/7; format: functional
Rattus norvegicus [9] = organism: Rattus norvegicus; assay: Effect in the anti ovulatory assay (AOA) in rats expressed as no. of rats ovulating/No of rats treated at 1.0 mg; 5/13; format: functional
Rattus norvegicus [10] = organism: Rattus norvegicus; assay: Effect in the anti ovulatory assay (AOA) in rats expressed as no. of rats ovulating/No of rats treated at 0.5 mg; 6/7; format: functional
Rattus norvegicus [11] = organism: Rattus norvegicus; assay: Effect in the anti ovulatory assay (AOA) in rats expressed as no. of rats ovulating/No of rats treated at 2.5 mg; 0/7; format: functional
Rattus norvegicus [12] = organism: Rattus norvegicus; assay: Effect in the anti ovulatory assay (AOA) in rats expressed as no. of rats ovulating/No of rats treated at 5.0 mg; 0/6; format: functional
Rattus norvegicus [13] = organism: Rattus norvegicus; assay: Effect in the anti ovulatory assay (AOA) in rats expressed as no. of rats ovulating/No of rats treated at 2.5 mg; 4/4; format: functional
Rattus norvegicus [14] = organism: Rattus norvegicus; assay: Effect in the anti ovulatory assay (AOA) in rats expressed as no. of rats ovulating/No of rats treated at 2.5 mg; 3/7; format: functional
Rattus norvegicus [15] = organism: Rattus norvegicus; assay: Effect in the anti ovulatory assay (AOA) in rats expressed as no. of rats ovulating/No of rats treated at 0.5 mg; 8/8; format: functional
Rattus norvegicus [16] = organism: Rattus norvegicus; assay: Effect in the anti ovulatory assay (AOA) in rats expressed as no. of rats ovulating/No of rats treated at 1.0 mg; 4/8; format: functional

## CC(=O)N[C@H](Cc1ccc2ccccc2c1)C(=O)N[C@H](Cc1ccc(Cl)cc1)C(=O)N[C@H](Cc1cccnc1)C(=O)N[C@@H](CO)C(=O)N[C@@H](Cc1ccc(NC(=O)CCCNc2n[nH]c(N)n2)cc1)C(=O)N[C@H](Cc1ccc(NC(=O)CCCNc2n[nH]c(N)n2)cc1)C(=O)N[C@@H](CC(C)C)C(=O)N[C@@H](CCCCNC(C)C)C(=O)N1CCC[C@H]1C(=O)N[C@H](C)N
Rattus norvegicus [1]
  No. of rats ovulated: 1
[2]
  Relative potency: 0.21
Rattus norvegicus [3]
  No. of rats ovulated: 10
[4]
  Duration of action: 72 h

## CC(=O)N[C@H](Cc1ccc2ccccc2c1)C(=O)N[C@H](Cc1ccc(Cl)cc1)C(=O)N[C@H](Cc1cccnc1)C(=O)N[C@@H](CO)C(=O)N[C@@H](Cc1ccc(N)cc1)C(=O)N[C@H](Cc1ccc(N)cc1)C(=O)N[C@@H](CC(C)C)C(=O)N[C@@H](CCCCNC(C)C)C(=O)N1CCC[C@H]1C(=O)N[C@H](C)N
Rattus norvegicus [5]
  No. of rats ovulated: 0
Rattus norvegicus [6]
  No. of rats ovulated: 0
[2]
  Relative potency: 0.74
Rattus norvegicus [7]
  No. of rats ovulated: 7
[4]
  Duration of action: 72 h

## CC(=O)N[C@H](Cc1ccc2ccccc2c1)C(=O)N[C@H](Cc1ccc(Cl)cc1)C(=O)N[C@H](Cc1cccnc1)C(=O)N[C@@H](CO)C(=O)N[C@@H](Cc1ccc(Nc2n[nH]c(N)n2)cc1)C(=O)N[C@H](Cc1ccc(Nc2n[nH]c(N)n2)cc1)C(=O)N[C@@H](CC(C)C)C(=O)N[C@@H](CCCCNC(C)C)C(=O)N1CCC[C@H]1C(=O)N[C@H](C)N
[2]
  Relative potency: 1.3
[4]
  Duration of action: 72 h
Rattus norvegicus [8]
  No. of rats ovulated: 0

## CC(=O)Nc1ccc(C[C@H](NC(=O)[C@H](CO)NC(=O)[C@@H](Cc2cccnc2)NC(=O)[C@@H](Cc2ccc(Cl)cc2)NC(=O)[C@@H](Cc2ccc3ccccc3c2)NC(C)=O)C(=O)N[C@H](Cc2ccc(NC(C)=O)cc2)C(=O)N[C@@H](CC(C)C)C(=O)N[C@@H](CCCCNC(C)C)C(=O)N2CCC[C@H]2C(=O)N[C@H](C)N)cc1
Rattus norvegicus [9]
  No. of rats ovulated: 5
Rattus norvegicus [10]
  No. of rats ovulated: 6
Rattus norvegicus [11]
  No. of rats ovulated: 0
[4]
  Duration of action: 72 h

## CC(=O)N[C@H](Cc1ccc2ccccc2c1)C(=O)N[C@H](Cc1ccc(Cl)cc1)C(=O)N[C@H](Cc1cccnc1)C(=O)N[C@@H](CO)C(=O)N(C)[C@@H](Cc1ccc(Nc2n[nH]c(N)n2)cc1)C(=O)N[C@H](Cc1ccc(Nc2n[nH]c(N)n2)cc1)C(=O)N[C@@H](CC(C)C)C(=O)N[C@@H](Cc1ccc(CNC(C)C)cc1)C(=O)N1CCC[C@H]1C(=O)N[C@H](C)N
Rattus norvegicus [12]
  No. of rats ovulated: 0
Rattus norvegicus [13]
  No. of rats ovulated: 4

## CC(=O)N[C@H](Cc1ccc2ccccc2c1)C(=O)N[C@H](Cc1ccc(Cl)cc1)C(=O)N[C@H](Cc1cccnc1)C(=O)N[C@@H](CO)C(=O)N[C@@H](Cc1ccc(Nc2n[nH]c(N)n2)cc1)C(=O)N[C@H](Cc1ccc(Nc2n[nH]c(N)n2)cc1)C(=O)N[C@@H](CC(C)C)C(=O)N[C@@H](Cc1ccc(CNC(C)C)cc1)C(=O)N1CCC[C@H]1C(=O)N[C@H](C)N
Rattus norvegicus [14]
  No. of rats ovulated: 3
[2]
  Relative potency: 1.1

## CC(=O)N[C@H](Cc1ccc2ccccc2c1)C(=O)N[C@H](Cc1ccc(Cl)cc1)C(=O)N[C@H](Cc1cccnc1)C(=O)N[C@@H](CO)C(=O)N[C@@H](Cc1ccc(NC(=O)c2cnccn2)cc1)C(=O)N[C@H](Cc1ccc(NC(=O)c2cnccn2)cc1)C(=O)N[C@@H](CC(C)C)C(=O)N[C@@H](CCCCNC(C)C)C(=O)N1CCC[C@H]1C(=O)N[C@H](C)N
Rattus norvegicus [15]
  No. of rats ovulated: 8
Rattus norvegicus [16]
  No. of rats ovulated: 4
